Test results taken from ChEMBL document CHEMBL1157080 (Eur J Med Chem, 2010).

Columns and labels:
[1] = target: T1, cGMP-specific 3',5'-cyclic phosphodiesterase (Homo sapiens, UniProt O76074); test: Inhibition of human recombinant PDE5 at 100 uM after 1.5 hrs by fluorescent polarization assay
Procedure, shortened: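 Single 100 μM screening dose, run in triplicate. Purified PDE5 with 50 nM TAMRA-cGMP, 1.5 h at 30 °C, then IMAP binding reagent for 30 min at 30 °C. Percent inhibition from fluorescence polarization.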

HT-29 [2] = test: Growth inhibition of human HT-29 cells after 72 hrs by cell titer glo assay; type: functional, cell-based; conditions: HT-29, 72 h
[3] = target: T1, cGMP-specific 3',5'-cyclic phosphodiesterase; test: Inhibition of human recombinant PDE5 after 1.5 hrs by fluorescent polarization assay
Procedure, shortened: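 Purified PDE5 (5 μ/mL) treated with compound or vehicle plus 50 nM TAMRA-cGMP, incubated 1.5 h at 30 °C. IMAP binding reagent was then added for 30 min at 30 °C and fluorescence polarization read.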

HT-29 [4] = test: Growth inhibition of human HT-29 cells at 100 uM after 72 hrs by cell titer glo assay; type: functional; conditions: HT-29, 72 h, read-out: GI
Procedure, shortened: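 HT-29 cells in RPMI 1640/5% FBS, >95% viable at harvest, seeded 5000 cells/well and incubated 18–24 h before dosing at a single 100 μM screening dose (final DMSO 0.1%). Percent growth inhibition from CellTiter-Glo luminescence 72 h after treatment, triplicate wells.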

Row | Inhibition [1] [%] | IC50 (HT-29 [2]) [µM] | IC50 [3] [µM] | SMILES | inhibition of growth at 100 µM (HT-29 [4]) [%]
1 | 90.3 |  |  | CCN1CC(=O)N2[C@@H](c3ccccc3Br)c3[nH]c4ccccc4c3C[C@H]2C1=O | 
2 | 48.7 | > 100 |  | O=C1[C@@H]2Cc3c([nH]c4ccccc34)[C@H](c3ccccc3Br)N2C(=O)CN1Cc1ccccc1 | 
3 | 35.8 | 4.1 |  | COC(=O)[C@@H]1Cc2c([nH]c3ccccc23)[C@H](c2ccccc2Br)N1C(=O)CCl | 
4 | 93.5 | 22.5 | 6.1 | CCN1C(=O)[C@@H]2Cc3c([nH]c4ccccc34)[C@@H](c3ccccc3Br)N2C1=S | 
5 | 69.1 | > 100 |  | CCCCN1CC(=O)N2[C@@H](c3ccccc3Br)c3[nH]c4ccccc4c3C[C@H]2C1=O | 
6 | 96 |  | 0.1 | CN1CC(=O)N2[C@H](c3ccccc3Br)c3[nH]c4ccccc4c3C[C@@H]2C1=O | 50.4
7 | 91.9 |  | 3.4 | O=C1[C@H]2Cc3c([nH]c4ccccc34)[C@@H](c3ccccc3Br)N2C(=O)CN1Cc1ccccc1 | 34.2
8 | 89.2 |  |  | CCN1CC(=O)N2[C@H](c3ccccc3Br)c3[nH]c4ccccc4c3C[C@H]2C1=O | 47.2
9 | 86 | 1.6 | 29 | COC(=O)[C@H]1Cc2c([nH]c3ccccc23)[C@@H](c2ccccc2Br)N1C(=O)CCl | 
10 | 21.5 | 78 |  | COC(=O)[C@H]1Cc2c([nH]c3ccccc23)[C@H](c2ccccc2Br)N1 | 85
11 | 85.5 | 48 | 5.6 | COC(=O)[C@H]1Cc2c([nH]c3ccccc23)[C@@H](c2ccccc2Br)N1 | 89
12 | 93 |  | 4 | CCN1C(=O)[C@H]2Cc3c([nH]c4ccccc34)[C@H](c3ccccc3Br)N2C1=O | 65.1
13 | 91.1 |  | 3.1 | COC(=O)[C@@H]1Cc2c([nH]c3ccccc23)[C@@H](c2ccccc2Br)N1 | 57.5
14 | 47.9 | > 100 |  | COC(=O)[C@H]1Cc2c([nH]c3ccccc23)[C@H](c2ccccc2Br)N1C(=O)CCl | 
15 | 66.7 |  |  | CCCCN1CC(=O)N2[C@@H](c3ccccc3Br)c3[nH]c4ccccc4c3C[C@@H]2C1=O | 50.2
16 | 98.7 | 21 | 0.29 | CCN1C(=O)[C@H]2Cc3c([nH]c4ccccc34)[C@@H](c3ccccc3Br)N2C1=O | 79.5
17 | 92.7 | 27 | 2.8 | CN1CC(=O)N2[C@@H](c3ccccc3Br)c3[nH]c4ccccc4c3C[C@H]2C1=O | 76.1
18 | 82.8 | > 100 | 74 | CCN1C(=O)[C@H]2Cc3c([nH]c4ccccc34)[C@H](c3ccccc3Br)N2C1=S | 
19 | 89.5 | 24 | 0.64 | CCN1C(=O)[C@@H]2Cc3c([nH]c4ccccc34)[C@H](c3ccccc3Br)N2C1=O | 77.9
20 | 69.4 | > 100 |  | O=C1[C@H]2Cc3c([nH]c4ccccc34)[C@H](c3ccccc3Br)N2C(=O)CN1Cc1ccccc1 | 
21 | 97.6 | 25.5 | 0.06 | CN1CC(=O)N2[C@H](c3ccccc3Br)c3[nH]c4ccccc4c3C[C@H]2C1=O | 
22 | 46 | 26 |  | COC(=O)[C@@H]1Cc2c([nH]c3ccccc23)[C@H](c2ccccc2Br)N1 | 92.8
23 | 91.7 |  |  | CCN1CC(=O)N2[C@@H](c3ccccc3Br)c3[nH]c4ccccc4c3C[C@@H]2C1=O | 65.6
24 | 97 | > 100 |  | CCN1CC(=O)N2[C@H](c3ccccc3Br)c3[nH]c4ccccc4c3C[C@@H]2C1=O | 
25 | 99.7 |  | 0.26 | CCCCN1CC(=O)N2[C@H](c3ccccc3Br)c3[nH]c4ccccc4c3C[C@@H]2C1=O | 55.7
26 | 75.5 |  | 88 | CN1CC(=O)N2[C@@H](c3ccccc3Br)c3[nH]c4ccccc4c3C[C@@H]2C1=O | 61.7
27 | 100 | > 100 | 0.04 | O=C1[C@@H]2Cc3c([nH]c4ccccc34)[C@@H](c3ccccc3Br)N2C(=O)CN1Cc1ccccc1 | 
28 | 93.8 | > 100 | 0.05 | CCCCN1CC(=O)N2[C@H](c3ccccc3Br)c3[nH]c4ccccc4c3C[C@H]2C1=O | 
29 | 99.5 | 20 | 0.038 | CCN1C(=O)[C@@H]2Cc3c([nH]c4ccccc34)[C@@H](c3ccccc3Br)N2C1=O | 69.8
30 | 47.9 |  |  | COC(=O)[C@@H]1Cc2c([nH]c3ccccc23)[C@@H](c2ccccc2Br)N1C(=O)CCl | 

Row | SMILES | Inhibition [1] [%] | IC50 (HT-29 [2]) [µM] | IC50 [3] [µM] | inhibition of growth at 100 µM (HT-29 [4]) [%]
31 | CN1CC(=O)N2[C@H](c3ccc4c(c3)OCO4)c3[nH]c4ccccc4c3C[C@@H]2C1=O | 100 | > 100 |  | 
